The results in this text go back to article PMC6728149 (Science signaling, 2019).

Type in all cases: cell-based, human
Test [1] concerns MYC Ser^62. The test is described as follows: pMYC Ser62 immunoblot in MIA PaCa-2 cells. To be noted: 30 min. In a few lines: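 MIA PaCa-2 cells were exposed to CDK9 inhibitors for 30 min. Lysates were cleared at 18,000 x g, 15 min, 4 °C, and protein was quantified by Bradford. pMYC Ser62 and total MYC were immunoblotted.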
In general terms: A western blot detects proteins with antibodies after separation by electrophoresis.

The subject of test [2] is EGFP-MYC. The test is described as follows: GPS-MYC degradation screen. The settings on record: 6 hours; for effect on EGFP-MYC stability in the GPS-MYC screen: 20 μM. In short, it runs like this:
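MIA PaCa-2 cells were lentivirally transduced with DsRed-IRES-EGFP-MYC and selected with 2 μg/ml puromycin. Frozen stocks were thawed, grown 2 days, then plated at 20,000 cells/well in 384-well plates. Next day, compound was given in DMEM/2% FBS for 6 h. Controls were DMSO, cycloheximide (final 7.5 μg/ml) and MG132 (final 3.75 μM). Cells were detached with Accumax (20 min, 37 °C) and read by plate flow cytometer for EGFP/DsRed. Values were normalized to control wells; run in duplicate.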

For test [3], the system named is MYC. As to the kind of experiment: MYC protein levels by immunoblot in MIA PaCa-2 cells. The settings on record: 6 hours.
In test [4] the test system is CDK9. The test is described as follows: pPol II. The settings on record: MIA PaCa-2 cells, 6 hours. In a few lines:
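After 6 h compound exposure, MIA PaCa-2 lysates were made in 1% Triton buffer, pH 7.4, with protease and phosphatase inhibitors, cleared at 18,000 x g, 15 min, 4 °C, and quantified by Bradford. pPol II and MCL-1 were immunoblotted as CDK9 signaling read-outs.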

For test [5], the system named is CDK8/19. The test is described as follows: pSTAT1. The settings on record: MIA PaCa-2 cells. In short, it runs like this:
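CDK8/19 inhibition in compound-treated MIA PaCa-2 cells was read as pSTAT1 by immunoblot. Lysis was in 1% Triton buffer (25 mM Tris pH 7.4) with protease and phosphatase inhibitors; clarification was at 18,000 x g, 15 min, 4 °C. Blots are representative of at least three independent experiments.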

In test [6] the test system is MYC mRNA. As to the kind of experiment: MYC mRNA by qPCR. The settings on record: MIA PaCa-2 cells. In short, it runs like this:
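MIA PaCa-2 cells were compound-treated (6 h where stated). MYC mRNA was measured by qPCR, normalized to GAPDH or BACT mRNA, and analysed by the ddCT method.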
For orientation: Real-time PCR tracks product formation cycle by cycle.

The structures appear in SMILES notation. Entries after “also recorded” stand apart in the source; their conditions may differ.

Take `CC(C)(C)c1cnc(CSc2cnc(NC(=O)C3CCN(CC(=O)NCCOCCOCCOCCNc4cccc5c4C(=O)N(C4CCC(=O)NC4=O)C5=O)CC3)s2)o1` (stereo not shown) [THAL-SNS-032]: the “MYC phosphorylation at Ser^62” value in test [1] was “decreased MYC phosphorylation at Ser^62”. For the compound `O=C(Nc1n[nH]c2nc(-c3ccco3)c(Br)cc12)C1CC1` [UNC10112671], the “effect on EGFP-MYC stability in the GPS-MYC screen” value (“effect on EGFP-MYC stability” for short) in test [2] is listed as “stabilized MYC”.

As for `CN(C)CCOc1ccc(-c2nc(-c3ccncc3)c(-c3ccc4c(c3)CC/C4=N\O)[nH]2)cc1.Cl.O` [UNC10112687], the “effect on EGFP-MYC stability” value in test [2] was “destabilized MYC”. As to `COc1ncc2cc(C(=O)Nc3cc(C(=O)NCc4cccc(Cl)c4)ccc3Cl)c(=O)[nH]c2n1` [TC-S 7004], in test [3], the “endogenous MYC protein levels” value was “failed to cause a dose-dependent loss of endogenous MYC protein”. In the case of `CN1CCN(C(=O)c2ccc3cc(CCNc4ncnc5ccc(C#N)cc45)ccc3c2)CC1` [Senexin B], in test [4], the MCL-1 protein levels result is “absence of a reduction in MCL-1”. For the same compound, the “pSTAT1 (phosphorylation of STAT1 at S727)” value in test [5] is listed as “reduction in pSTAT1”. Besides, in test [3], the “endogenous MYC protein levels” value is listed as “but not MYC protein levels”.

Regarding `COC(=O)Nc1nc2ccc(Oc3ccc(NC(=O)Nc4ccccc4)cc3)cc2[nH]1` [UNC10112731], the “MYC mRNA levels” value in test [6] was “not due to increased transcription”. Moreover, the “effect on EGFP-MYC stability” value in test [2] is listed as “increased EGFP-MYC without affecting DsRed”. Further, the “EGFP-MYC and endogenous MYC levels in GPS-MYC cells” value in test [2] (secondary validation, flow cytometry and immunoblot) is “dose-dependent increase in EGFP-MYC and endogenous MYC levels”. As for `COc1cc(N2CCN(C)CC2)ccc1Nc1nccc(-c2cn(C)c3cnccc23)n1` [AZ191], the “endogenous MYC protein levels” value in test [3] is reported as “failed to cause a dose-dependent loss of endogenous MYC protein”.

For the compound `S=C(NCc1ccc2c(c1)OCO2)N1CCN(c2ncnc3c2oc2ccccc23)CC1` [amuvatinib], in test [3], the “endogenous MYC protein levels” value was “did not increase endogenous MYC in a dose-dependent manner; also recorded: failed to cause a dose-dependent loss of endogenous MYC protein”. For `CCOc1cc(N2CCC(O)CC2)ccc1Nc1ncc2c(n1)N(C)c1ccccc1C(=O)N2C` [XMD8–92], in test [4], the “phosphorylation of RNA polymerase II (pPol II) at S2” value was “did not reduce phosphorylation of the CDK9 substrate Pol II”.
